KCNQ1 act – potentiates or activates the human KCNQ1 potassium channel | P51787 | B-score at 10 µM | 310,000 tested, 0.35% active | CHO-K1 KCNQ1, thallium flux FluxOR fluorescence; hits give high values;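 active means fluorescence ratio B-score, a plate-corrected score, at least three library SD, with initial intensity B-score within 5 SD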
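Assay system: stable KCNQ1 CHO-K1 line; medium: assay buffer, equal DMSO in all wells; timing: 90 min dye loading and 20 min compound exposure, both at room temperature; technique: kinetic FluxOR thallium fluorescence, 10-s 1-Hz baseline, 110-s post-stimulus read; read-out basis: B score of baseline-normalized fluorescence ratio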
hERG protect – compounds protecting human hERG from proarrhythmic drug block; CHO-hERG, FluxOR thallium flux, dofetilide IC70 present; AID 1511; activation (rescue from dofetilide block), less the hit threshold, % at 10 µM; 310,000 tested, 0.51% active; Q12809;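 active means activation above the mean of controls blocked by dofetilide plus 5 SD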;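 further: thallium influx through hERG after potassium depolarization seen as dye fluorescence rise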
AI-2 QS modul – Vibrio harveyi AI-2 quorum sensing modulation. activity change, % at 7.5 µM. 300,000 tested, 0.4% active. Vibrio harveyi JMH597 AI-2 luminescence/OD600 ratio, 9 h; hits give low values; strain lacks LuxN and CqsS sensors; 0 = neutral-control median. AID 2094; in the data active means activity change below about -75%, passing the limit was not always enough;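 further: luminescence divided by OD600 gain over 9 h not by final OD600 alone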
SUMO Mot1 rescue – inhibitors of SUMOylation pathway: yeast Mot1-301 growth rescue; S. cerevisiae Mot1-301 growth rescue, ATP luminescence, 38.5C; percent above DMSO median, 100 means doubled; growth rescue, % at 18.8 µM; 320,000 tested, 1% active; AID 2716;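 active means every valid replicate shows activation above 250% relative to neutral control wells; inactive means the rest, any valid replicate at or below 250%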
KCNQ1 inh – human KCNQ1 channel inhibition; P51787; CHO-K1 KCNQ1, FluxOR thallium flux fluorescence; hits give high values; B-score at 10 µM; 310,000 tested, 1.3% active; AID 2642;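 active means compounds whose thallium flux B-score, printed positive for inhibition, exceeds three library SD while starting fluorescence stays within three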;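 further: channel opened by potassium depolarization with thallium stimulus after 20 min compound exposure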
KCC2 mod – modulators of human KCC2 chloride dependent transport. Q9H2X9. KCC2 cells, thallium flux FluoZin-2 fluorescence. B-score of Tl+ flux slope (higher = more flux/activation; lower = inhibition) at 10 µM. 190,000 tested, 2.2% active;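 active means thallium flux slope and its plate-corrected score both differing from the plate sample mean at a set confidence after two filtering rounds, in either direction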;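 further: slope of fluorescence scaled to starting intensity during 10 to 20 s after thallium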
Target sequence (Q9H2X9 whole entry, looked up): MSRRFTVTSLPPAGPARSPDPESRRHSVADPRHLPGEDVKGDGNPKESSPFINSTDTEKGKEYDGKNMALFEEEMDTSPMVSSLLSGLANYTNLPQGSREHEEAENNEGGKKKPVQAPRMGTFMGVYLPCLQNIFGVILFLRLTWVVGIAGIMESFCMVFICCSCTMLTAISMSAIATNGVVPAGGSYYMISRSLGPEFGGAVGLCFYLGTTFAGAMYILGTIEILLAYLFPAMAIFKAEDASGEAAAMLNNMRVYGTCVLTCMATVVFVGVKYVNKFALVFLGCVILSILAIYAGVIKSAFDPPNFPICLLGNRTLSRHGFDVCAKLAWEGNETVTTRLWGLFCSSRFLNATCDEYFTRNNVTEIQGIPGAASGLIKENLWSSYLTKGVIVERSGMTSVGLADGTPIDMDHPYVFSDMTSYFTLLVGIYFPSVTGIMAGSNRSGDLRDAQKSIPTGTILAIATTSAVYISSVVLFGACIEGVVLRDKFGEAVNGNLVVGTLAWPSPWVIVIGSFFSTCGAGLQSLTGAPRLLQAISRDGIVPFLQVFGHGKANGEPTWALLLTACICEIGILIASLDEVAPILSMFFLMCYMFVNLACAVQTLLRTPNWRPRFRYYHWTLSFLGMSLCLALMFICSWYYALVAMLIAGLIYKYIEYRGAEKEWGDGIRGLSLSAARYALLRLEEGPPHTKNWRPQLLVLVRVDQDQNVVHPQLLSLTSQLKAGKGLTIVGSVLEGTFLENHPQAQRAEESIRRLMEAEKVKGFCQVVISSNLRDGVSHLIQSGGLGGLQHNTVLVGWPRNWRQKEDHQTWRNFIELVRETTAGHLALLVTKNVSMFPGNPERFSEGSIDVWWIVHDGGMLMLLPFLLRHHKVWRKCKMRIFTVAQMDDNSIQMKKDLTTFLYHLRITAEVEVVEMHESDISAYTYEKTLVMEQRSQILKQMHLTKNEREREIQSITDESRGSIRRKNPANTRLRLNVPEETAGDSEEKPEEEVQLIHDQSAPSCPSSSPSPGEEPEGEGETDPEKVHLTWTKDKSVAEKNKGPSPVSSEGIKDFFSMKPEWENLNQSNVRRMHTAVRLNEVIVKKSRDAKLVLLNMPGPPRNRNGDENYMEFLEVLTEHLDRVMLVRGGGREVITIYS
Each line names hits and unclear results; the compound was inactive in the other large screens. Sampled rows, rich in hits. Any-hit rate of the full collection: about 4.2%.

O=C(CN1CCN(c2ccccc2)CC1)NC(=O)NCc1ccco1	none
CC(C)NC(=S)N/N=C/c1cc(Br)ccc1O	KCC2 mod 5.9
O=c1[nH]c(-c2ccc3c(c2)OCO3)nc2c1sc(=S)n2-c1ccccc1	none
O=C(O)c1cccc(C(=O)O)c1	SUMO Mot1 rescue 384 (no result: KCC2 mod)
N#Cc1c2ccc(O)cc2n2ccccc12	KCC2 mod -4.22
CC1=NN(c2ccccc2)C(=O)C1C(=O)c1ccc(Cl)cc1 (configuration not stated)	KCC2 mod 7.8
COc1cc(/C=N/NC(=O)Cc2csc(C)n2)ccc1OCC(C)C	none (no result: SUMO Mot1 rescue)
Cc1sc2ncnc(NCc3ccccc3)c2c1C	none
CC(NC(=O)c1cc2c(s1)CS(=O)(=O)C2)c1ccccc1 (configuration not stated)	none (no result: KCC2 mod)
CCn1nc([N+](=O)[O-])c(C(C#N)c2nc3ccccc3n2C)c(Cl)c1=O (configuration not stated)	none
CCCCCCCCn1ccc(=N)cc1	none
CCN(CCCNC(=O)C1c2ccccc2C(=O)N(CCOC)C1c1ccc(F)cc1)Cc1ccccc1 (configuration not stated)	none (no result: KCC2 mod)
CCC(=O)Oc1ccc(C/C(=N\O)c2ccc(O)cc2O)o1	KCNQ1 inh 7 (no result: KCC2 mod)
COc1ccc(-n2ccnc2SCC(=O)NC2CCCC2)cc1	none (no result: KCNQ1 act, hERG protect, AI-2 QS modul, KCNQ1 inh, KCC2 mod)
CCc1[nH]nc(C(=O)N2CCCC(N3CCN(c4ccccc4C)CC3)C2)c1C (configuration not stated)	none (no result: KCC2 mod)
O=C(NC1=NCCS1)c1cccc(S(=O)(=O)N2CCOCC2)c1	none (no result: KCNQ1 act, hERG protect, AI-2 QS modul, KCNQ1 inh, KCC2 mod)
Cc1ccc(NC(=O)CN2C(=O)S/C(=C\c3ccc(-c4cccc(C(=O)O)c4C)o3)C2=O)cc1	hERG protect 15
Cc1ccc2nc(-c3ccccc3)cc(C(=O)N3CCN(c4ccccc4O)CC3)c2c1	KCNQ1 inh 12 (no result: KCC2 mod)
CS(=O)(=O)c1nc(-c2ccco2)cc(C(F)(F)F)n1	KCNQ1 inh 7 (no result: KCC2 mod)
c1ccc2c(c1)nc(N1CCOCC1)c1ccccc12	none
CN(C)C(CNc1ccc(S(C)(=O)=O)cc1[N+](=O)[O-])Cc1ccccc1 (configuration not stated)	none (no result: KCC2 mod)
COc1ccc(COc2cc(-c3cccc(OC)c3)nc3ccc(NC(=O)c4cccnc4)cc23)cc1	KCNQ1 inh 6
Cc1c(O)cc2c(c1O)C(=O)CC(c1ccc(O)cc1)O2 (configuration not stated)	none
CCOc1ccc(NC(=S)N2CCN(S(=O)(=O)c3ccc(OC)cc3)CC2)cc1	none (no result: KCC2 mod)
COc1ccc(C)cc1N1CC(C(=O)Nc2ccccc2C(=O)NC2CC2)CC1=O (configuration not stated)	none (no result: KCNQ1 act, hERG protect, AI-2 QS modul, KCNQ1 inh, KCC2 mod)
O=C(Nc1ccc2c(c1)OCO2)c1cnn2c(C(F)(F)F)cc(-c3ccco3)nc12	none (no result: KCNQ1 act, hERG protect, AI-2 QS modul, KCNQ1 inh, KCC2 mod)
NC(=O)c1cc(S(=O)(=O)N2CCN(c3ccc([N+](=O)[O-])cc3)CC2)cs1	KCNQ1 inh 7 (no result: KCC2 mod)
O=C(Nc1ccc(F)c(Cl)c1)c1cncs1	none (no result: KCC2 mod)
Cc1cccn2c(=O)c3cc(C(=O)NC4CCCCC4)c(=N)n(Cc4ccccc4)c3nc12	KCNQ1 inh 7 (no result: KCC2 mod)
O=C(CSCSCC(=O)Nc1ccc2c(c1)OCO2)Nc1ccc2c(c1)OCO2	hERG protect 5.0
N#Cc1c(-c2ccccc2)nc(SCC(=O)Nc2ccccc2)[nH]c1=O	KCC2 mod -4.8 (no result: KCNQ1 act, hERG protect, AI-2 QS modul, KCNQ1 inh)
N=c1c2c(n(Cc3ccc(Br)cc3)c3c1CCC3)CCCC2	KCNQ1 inh 7
CC(=O)c1ccc(N2CCN(S(=O)(=O)c3csc(C(N)=O)c3)CC2)cc1	none (no result: KCC2 mod)
CCCCC1(Cc2cccc([N+](=O)[O-])c2)C(=O)N(c2ccccc2)N(c2ccccc2)C1=O	KCNQ1 inh 6 (no result: KCC2 mod)
COc1ccc(-n2c(=S)[nH]c3sc4c(c3c2=O)CCN(C)C4)cc1	none
O=C(CCc1ccc(Oc2cc([N+](=O)[O-])cc([N+](=O)[O-])c2)cc1)N1CCCCCC1	none
CCC(=O)c1ccccc1OCCCCn1cncn1	none (no result: KCC2 mod)
COC(=O)c1ccc2c(=O)n(CCCCCC(=O)NCc3ccccc3)c(=O)[nH]c2c1	none
COc1cc2cccc(OC)c(=O)c2c(OC)c1OC	SUMO Mot1 rescue 757.2
Cc1ccc(C(NC(=O)NC(C)c2ccccc2)C(Cl)(Cl)Cl)cc1F (configuration not stated)	KCNQ1 inh 7
CC(C)Sc1nc2c(cnn2-c2ccc(Cl)cc2)c(=O)[nH]1	none (no result: KCC2 mod)
O=C(Cc1ccccc1)Nc1cccc([N+](=O)[O-])c1	none
COc1ccccc1N1C(=O)S/C(=C\c2ccc(C)s2)C1=O	hERG protect 4.8 (no result: KCC2 mod)
COc1ccc(C=C2C=C(C(C)(C)C)C(=O)C(C(C)(C)C)=C2)cc1OC	KCNQ1 inh 6 (no result: KCC2 mod)
Cc1cc(C(=O)COc2ccc(-c3nnco3)cc2)c(C)n1Cc1ccccc1	none
Cc1cccc(N2CCN(S(=O)(=O)c3ccc4c(c3)CCCN4C(=O)C3CCC3)CC2C)c1 (configuration not stated)	none (no result: KCC2 mod)
CC(C)CC(=O)Nc1ccccc1-c1nnn(CC(=O)N2CCOCC2)n1	none
CN1/C(=C\C=O)C(C)(C)c2ccccc21	none
COc1ccc(C(=O)C(/C=N/O)=N/Nc2ccc(F)cc2)cc1	KCNQ1 inh 10
COc1ccc(-c2n[nH]c(C(F)(F)F)c2-c2cc3ccccc3o2)c(O)c1	KCNQ1 inh 8
Cc1cccc(COC(=O)C(Cc2ccccc2)NC(N)=O)c1 (configuration not stated)	none (no result: KCC2 mod)
NC(=NCCc1ccccc1)c1cccc([N+](=O)[O-])c1	KCNQ1 inh 7 (no result: KCC2 mod)
Cc1cc(S(=O)(=O)NCc2ccncc2)c(C)cc1Br	KCNQ1 inh 6 (no result: KCC2 mod)
c1ccc(CCCNc2ncnc3nc[nH]c23)cc1	hERG protect 6.0
CCOC(=O)/C(=C/C=C1\Sc2cc(C)c(C)cc2N1CC)C(C)=O	KCNQ1 inh 13 (no result: SUMO Mot1 rescue)
CCOC(=O)N1CCN(CC(O)COCCC23CC4CC(CC(C4)C2)C3)CC1 (configuration not stated)	none (no result: KCC2 mod)
O=C1CC(C(=O)Nc2cccc3ccccc23)C2(CCCC2)O1 (configuration not stated)	hERG protect 7.8
CCc1ccc(NC(=O)CSc2nc3ccccc3nc2N2CCCC2)cc1	KCNQ1 inh 6 (no result: KCC2 mod)
